Data reported in ChEMBL document CHEMBL1649111, “Restoration of susceptibility of intracellular methicillin-resistant Staphylococcus aureus to beta-lactams: comparison of strains, cells, and antibiotics” (Antimicrob Agents Chemother, 2008).
Values after ≈ are worked out from the molar mass of the structure shown.

Assays:
[1] = Chemical stability of the compound assessed as compound remaining after 24 hrs in PBS buffer by HPLC analysis at pH 7.4; format: physicochemical; conditions: read-out: Activity
Outline: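 Drug at 50 mg/liter initial concentration incubated 24 h at 37°C in buffered medium at pH 7.4 or 5.5. Remaining drug measured by HPLC signal disappearance; mobile phase 25 mM phosphate buffer pH 6.7 with acetonitrile (75:25).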

[2] = system: Staphylococcus aureus; assay: (§1) Antimicrobial activity against hospital acquired methicillin-resistant Staphylococcus aureus ATCC 33591 infected in human THP-1 cells assessed as increase in bacterial count from original inoculum at low compound concentration after 24 hrs at pH 7.4; format: functional
[3] = system: Staphylococcus aureus; assay: Antimicrobial activity against beta-lactamase negative methicillin-susceptible Staphylococcus aureus ATCC 25923 by broth microdilution method at pH 7.4; format: functional
[4] = system: Staphylococcus aureus; assay: Antimicrobial activity against hospital acquired methicillin-resistant Staphylococcus aureus ATCC 33591 by broth microdilution method at pH 7.4; format: functional
Outline: (§2)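 Minimal inhibitory concentration by broth microdilution at pH 7.4, read in mg/liter. The MRSA genotype was confirmed by mecA PCR, and the SCCmec subgroup was assigned by multiplex PCR.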

[5] = system: Staphylococcus aureus; assay: Antimicrobial activity against hospital acquired methicillin-resistant Staphylococcus aureus N4120032 obtained from wound infection of patient by broth microdilution method at pH 7.4; format: functional; outline: as §2
[6] = system: Staphylococcus aureus; assay: Antimicrobial activity against hospital acquired methicillin-resistant Staphylococcus aureus N4120210 obtained from urinary tract infection patient by broth microdilution method at pH 7.4; format: functional; conditions: N4120210, Urine; outline: as §2
[7] = system: Staphylococcus aureus; assay: Antimicrobial activity against Panton-valentine leukocidin positive community acquired methicillin-resistant Staphylococcus aureus NRS192 obtained from patient with pneumonia and septic arthritis by broth microdilution method at pH 7.4; format: functional; outline: as §2
[8] = system: Staphylococcus aureus; assay: Antimicrobial activity against Panton-valentine leukocidin positive community acquired methicillin-resistant Staphylococcus aureus N4042228 by broth microdilution method at pH 5.5; format: functional
[9] = system: Staphylococcus aureus; assay: Antimicrobial activity against Panton-valentine leukocidin positive community acquired methicillin-resistant Staphylococcus aureus NRS192 obtained from patient with pneumonia and septic arthritis by broth microdilution method at pH 5.5; format: functional
[10] = system: Staphylococcus aureus; assay: Antimicrobial activity against animal acquired methicillin-resistant Staphylococcus aureus N7112046 by broth microdilution method at pH 5.5; format: functional
[11] = system: Staphylococcus aureus; assay: Antimicrobial activity against constitutive beta-lactamase negative methicillin-resistant Staphylococcus aureus COL NRS100 infected in human THP-1 cells assessed as increase in bacterial count from original inoculum at low compound concentration after 24 hrs at pH 5.5; format: functional
Outline: (§3)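 Bacteria phagocytosed by unactivated human THP-1 macrophages, then incubated 24 h with extracellular antibiotic at about 0.01× to 100× the pH 5.5 broth MIC. CFU per mg cell protein counted against the original inoculum, n = 3. A Hill-equation fit (slope factor 1) gave Emin and Emax, extrapolated to infinitely low and high concentration, and EC50. Static concentration was graphically interpolated.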

[12] = system: Staphylococcus aureus; assay: as §1, with “Panton-valentine leukocidin positive community” for “hospital”, “N4090440 obtained from wound infection of patient” for “ATCC 33591”, “5.5” for “7.4”; format: functional; outline: as §3
[13] = system: Staphylococcus aureus; assay: (§4) Antimicrobial activity against hospital acquired methicillin-resistant and vancomycin-intermediate Staphylococcus aureus NRS18 obtained from wound, skin and soft tissue infection of patient infected in human THP-1 cells assessed as increase in bacterial count from original inoculum at low compound concentration after 24 hrs at pH 5.5; format: functional
Outline: (§5)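 Human THP-1 macrophages infected with each S. aureus strain. Cloxacillin added extracellularly at about 0.01× to 100× the broth MIC measured at pH 5.5, with gentamicin 0.5 mg/liter to stop extracellular growth. Incubated 24 h. CFU counted per mg cell protein as change from the post-phagocytosis inoculum, n = 3. Emin, Emax and EC50 from a Hill fit; static concentration by graphical interpolation.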

[14] = system: Staphylococcus aureus; assay: as §4, with “NRS126” for “NRS18”, “bloodstream” for “wound, skin and soft tissue”; format: functional; outline: as §3
[15] = system: Staphylococcus aureus; assay: as §4, with “VRS2” for “NRS18”; format: functional; outline: as §5
[16] = system: Staphylococcus aureus; assay: Antimicrobial activity against animal acquired methicillin-resistant Staphylococcus aureus N7112046 infected in human THP-1 cells assessed as increase in bacterial count from original inoculum at low compound concentration after 24 hrs at pH 5.5; format: functional; outline: as §3
[17] = system: Staphylococcus aureus; assay: Antimicrobial activity against hospital acquired methicillin-resistant Staphylococcus aureus ATCC 33591 infected in human THP-1 cells assessed as decrease in bacterial count from original inoculum at high compound concentration after 24 hrs at pH 5.5; format: functional; outline: as §3
[18] = system: Staphylococcus aureus; assay: Antimicrobial activity against hospital acquired methicillin-resistant Staphylococcus aureus N4120032 obtained from wound infection opf patient infected in human THP-1 cells assessed as decrease in bacterial count from original inoculum at high compound concentration after 24 hrs at pH 5.5; format: functional; outline: as §3
[19] = system: Staphylococcus aureus; assay: (§6) Antimicrobial activity against hospital acquired methicillin-resistant Staphylococcus aureus N4120210 obtained from urinary tract infection of patient infected in human THP-1 cells assessed as decrease in bacterial count from original inoculum at high compound concentration after 24 hrs at pH 5.5; format: functional, Urine; outline: as §3
[20] = system: Staphylococcus aureus; assay: as §6, with “methicillin-resistant and vancomycin-intermediate” for “methicillin-resistant”, “NRS126” for “N4120210”, “bloodstream” for “urinary tract”; format: functional; outline: as §3
[21] = system: Staphylococcus aureus; assay: Antimicrobial activity against hospital acquired methicillin-resistant Staphylococcus aureus HMC546 infected in human THP-1 cells assessed as decrease in bacterial growth after 24 hrs at pH 5.5; format: functional, organism-based; conditions: HMC546, THP-1, 24 h; outline: as §3
[22] = system: Staphylococcus aureus; assay: Antimicrobial activity against Panton-valentine leukocidin positive community acquired methicillin-resistant Staphylococcus aureus NRS192 obtained from patient with pneumonia and septic arthritis infected in human THP-1 cells assessed as decrease in bacterial growth after 24 hrs at pH 5.5; format: functional, organism-based; conditions: NRS192, THP-1, 24 h; outline: as §3
[23] = system: Staphylococcus aureus; assay: Antimicrobial activity against hospital acquired methicillin-resistant and vancomycin-intermediate Staphylococcus aureus NRS18 obtained from wound, skin and soft tissue infection of patient infected in human THP-1 cells assessed as decrease in bacterial growth after 24 hrs at pH 5.5; format: functional, organism-based; conditions: NRS18, THP-1, 24 h; outline: as §3
[24] = system: Staphylococcus aureus; assay: Bacteriostatic activity against constitutive beta-lactamase negative methicillin-resistant Staphylococcus aureus COL NRS100 infected in human THP-1 cells assessed as decrease in bacterial growth after 24 hrs at pH 5.5; format: functional; outline: as §5
[25] = system: Staphylococcus aureus; assay: Bacteriostatic activity against hospital acquired methicillin-resistant Staphylococcus aureus N4120032 infected in human THP-1 cells assessed as decrease in bacterial growth after 24 hrs at pH 5.5; format: functional; outline: as §5
[26] = system: Staphylococcus aureus; assay: Bacteriostatic activity against hospital acquired methicillin-resistant Staphylococcus aureus HMC546 infected in human THP-1 cells assessed as decrease in bacterial growth after 24 hrs at pH 5.5; format: functional; outline: as §5
[27] = system: Staphylococcus aureus; assay: Bacteriostatic activity against Panton-valentine leukocidin positive community acquired methicillin-resistant Staphylococcus aureus N4042228 infected in human THP-1 cells assessed as decrease in bacterial growth after 24 hrs at pH 5.5; format: functional; outline: as §5
[28] = system: Staphylococcus aureus; assay: Bacteriostatic activity against hospital acquired methicillin-resistant and vancomycin-intermediate Staphylococcus aureus NRS126 infected in human THP-1 cells assessed as decrease in bacterial growth after 24 hrs at pH 5.5; format: functional; outline: as §5
[29] = system: Staphylococcus aureus; assay: Bacteriostatic activity against animal acquired methicillin-resistant Staphylococcus aureus N7112046 infected in human THP-1 cells assessed as decrease in bacterial growth after 24 hrs at pH 5.5; format: functional; outline: as §5

Structure (SMILES): Cc1onc(-c2ccccc2Cl)c1C(=O)N[C@@H]1C(=O)N2[C@@H]1SC(C)(C)[C@@H]2C(=O)O [CLOXACILLIN]
- remaining at 24 h [1]: 97.8%
- log10cfu [2]: 2.27
- MIC [3]: 0.125 µg/mL (≈ 0.287 µM)
- MIC [4]: 16 µg/mL (≈ 36.7 µM)
- MIC [5]: 1 µg/mL (≈ 2.29 µM)
- MIC [6]: 2 µg/mL (≈ 4.59 µM)
- MIC [7]: 1 µg/mL (≈ 2.29 µM)
- MIC [8]: 0.03 µg/mL (≈ 0.0688 µM)
- MIC [9]: 0.06 µg/mL (≈ 0.138 µM)
- MIC [10]: 0.125 µg/mL (≈ 0.287 µM)
- log10cfu [11]: 2.42
- log10cfu [12]: 2.51
- log10cfu [13]: 2.07
- log10cfu [14]: 2.76
- log10cfu [15]: 1.69
- log10cfu [16]: 1.84
- log10cfu [17]: 0.55
- log10cfu [18]: 0.74
- log10cfu [19]: 0.63
- log10cfu [20]: 0.69
- EC50 [21]: 5.67 ×MIC
- EC50 [22]: 6.07 ×MIC
- EC50 [23]: 3.96 ×MIC
- Activity [24]: 8.31 ×MIC
- Activity [25]: 33.1 ×MIC
- Activity [26]: 11.7 ×MIC
- Activity [27]: 45.7 ×MIC
- Activity [28]: 20.9 ×MIC
- Activity [29]: 17.8 ×MIC
